Data reported in article PMC6381215 (Pharmacology Research & Perspectives, 2019).

Assays:
[1] = system: Ca2+ channel (L, verapamil site); assay: radioligand competition; details: read-out: IC50 (M) ^a
Outline: (§1)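 Outsourced radioligand competition binding panel of receptors, transporters and ion channels. Primary screen used a single 10 μmol L−1 concentration of test compound to give % inhibition of control specific binding. […] IC50 and Hill coefficient were obtained by non-linear regression.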

[2] = system: Na+ channel (site 2); assay: radioligand competition; details: read-out: IC50 (M) ^a
Outline: as §1

[3] = system: Sigma (1 and 2); assay: radioligand competition; details: read-out: IC50 (M) ^a; non-selective sigma 1 and 2
Outline: as §1

[4] = target: NMDA receptor (ion-channel / PCP site), rat forebrain membranes; assay: enhancement of [3H]MK-[…]) binding; details: 5 mM Tris-HCl pH 7.4, 25 °C, 20 h

COc1cccc(N(C)C(=N)Nc2cc(SC)ccc2Cl)c1 [GMOM, N‐(2‐chloro‐5‐thiomethylphenyl)‐N′‐(3‐methoxyphenyl)‐N′‐methylguanidine] was tested, and the IC50 [1] was 2.2e-06 M, the IC50 [2] was 3.9e-06 M and the IC50 [3] was 2.2e-06 M.

Work on N[C@@H](CCC(=O)O)C(=O)O [L-glutamate] yielded an EC50 ([4]; agonist (glutamate) site, no added glycine) of 200 ± 10 nM.

Work on NCC(=O)O [glycine] yielded an EC50 ([4]; co-agonist (glycine) site, no added glutamate) of 1050 ± 500 nM.
